Reference: ChEMBL document CHEMBL1158347, “Substituted quinazolines, part 3. Synthesis, in vitro antitumor activity and molecular modeling study of certain 2-thieno-4(3H)-quinazolinone analogs” (2009)

Key:
Type in all cases: functional
[1] = system: K562; experiment: Growth inhibition of human K562 cells after 48 hrs; settings: K562, 48 h
Procedure, shortened: (§1)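 NCI in vitro disease-oriented human tumor cell line screen. Compounds passing a one-dose primary assay (MCF-7, NCI-H460, SF-268; pass = growth of any line reduced to 32% or less) were tested on the 60-line panel over a 5-log dose range. Compounds were dissolved in DMSO, with under 1% DMSO in final dilutions, and tested in duplicate at 6×10^4 cells/ml. Cells were incubated at 37 °C in 5% CO2 for 48 h, then diluted 10-fold in saline and counted with a Coulter counter, with counts corrected for dilution. Controls held PBS/DMSO at identical dilutions. GI50 was reported per line and as subpanel/full-panel mean-graph midpoint.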

[2] = system: MCF7; experiment: Growth inhibition of human MCF7 cells after 48 hrs; settings: MCF7, 48 h; for CC50: read-out: LC50 (the source's name); procedure, shortened: as §1
[3] = Growth inhibition of human renal cancer cells after 48 hrs; settings: Cancer cell lines; procedure, shortened: as §1
[4] = Growth inhibition of human leukemia cells after 48 hrs; settings: Leukemia cell; procedure, shortened: as §1
[5] = system: RPMI-8226; experiment: Growth inhibition of human RPMI8226 cells after 48 hrs; settings: RPMI-8226, 48 h; for CC50: read-out: LC50 (the source's name); procedure, shortened: as §1
[6] = system: CCRF-CEM; experiment: Growth inhibition of human CCRF-CEM cells after 48 hrs; settings: for CC50: read-out: LC50 (the source's name); procedure, shortened: as §1
[7] = system: SF-539; experiment: Growth inhibition of human SF539 cells after 48 hrs; settings: SF-539, 48 h; procedure, shortened: as §1
[8] = Growth inhibition of human breast cancer cells after 48 hrs; settings: Cancer cell lines; procedure, shortened: as §1
[9] = Growth inhibition of human CNS cancer cells after 48 hrs; settings: Cancer cell lines; procedure, shortened: as §1
[10] = Growth inhibition of human ovarian cancer cells after 48 hrs; settings: Cancer cell lines; procedure, shortened: as §1
[11] = Growth inhibition of human melanoma cells after 48 hrs; settings: Melanoma cell; procedure, shortened: as §1
[12] = Growth inhibition of human prostate cancer cells after 48 hrs; settings: Cancer cell lines; procedure, shortened: as §1
[13] = Growth inhibition of human Colon cancer cells after 48 hrs; settings: Cancer cell lines; procedure, shortened: as §1
[14] = system: HL-60(TB); experiment: Growth inhibition of human HL-60(TB) cells after 48 hrs; settings: HL-60, 48 h; for CC50: read-out: LC50 (the source's name)
Procedure, shortened: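 NCI 60-cell-line screen over a 5-log dose range. Compounds were dissolved in DMSO, final DMSO under 1%. Duplicate wells were seeded at 6×10^4 cells/ml, with PBS/DMSO vehicle controls at identical dilutions. Cells were incubated 48 h at 37 °C in humidified 5% CO2, diluted 10-fold in saline, and counted by Coulter counter with dilution correction. GI50 read-out.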

[15] = system: T47D; experiment: Growth inhibition of human T47D cells after 48 hrs; procedure, shortened: as §1
[16] = system: NSCLC; experiment: Growth inhibition of human NSCLC cells after 48 hrs; procedure, shortened: as §1
[17] = system: UACC-257; experiment: Growth inhibition of human UACC257 cells after 48 hrs; settings: UACC-257, 48 h; procedure, shortened: as §1
[18] = system: SK-MEL-2; experiment: Growth inhibition of human SK-MEL-2 cells after 48 hrs; settings: SK-MEL-2, 48 h; procedure, shortened: as §1
[19] = read-out: LC50 (the source's name)

For `O=c1c2cc(I)ccc2nc(-c2cccs2)n1NC(=S)Nc1ccccc1`, the GI50 [1] was 0.02 µM, the LC50 (concentration killing 50% of cells) [1] was 75 µM and the TGI [1] was 10 µM. The GI50 [2] was 29 µM, the TGI [2] was 88 µM and the CC50 [2] was over 100 µM. For the same compound, the GI50 [3] was 32.5 µM, the TGI [3] was 84.8 µM and the GI50 [4] was 11.5 µM. It also gave a TGI [4] of 38.5 µM, a GI50 [5] of 19 µM and a TGI [5] of 52 µM. The CC50 [5] was over 100 µM, the GI50 [6] was 21 µM and the TGI [6] was 61 µM. It also gave a CC50 [6] of over 100 µM, a GI50 [7] of 34 µM and a TGI [7] of over 100 µM. It also gave a CC50 [7, 19] of over 100 µM, a GI50 [8] of 19.4 µM and a TGI [8] of 60.3 µM. For the same compound, the GI50 [9] was 29.2 µM, the TGI [9] was 81.4 µM and the GI50 [10] was 21.5 µM. For the same compound, the TGI [10] was 77.5 µM, the GI50 [11] was 23.1 µM and the TGI [11] was 62.8 µM. For the same compound, the GI50 [12] was 25.8 µM, the TGI [12] was 76.2 µM and the GI50 [13] was 29.5 µM. The TGI [13] was 84 µM, the GI50 [14] was 1 µM and the TGI [14] was 22 µM. It also gave a CC50 [14] of over 100 µM, a GI50 [15] of 3 µM and an LC50 [15] of over 100 µM. It also gave a TGI [15] of 17 µM, a GI50 [16] of 24 µM and a TGI [16] of 75.2 µM. For the same compound, the GI50 [17] was 17 µM, the LC50 [17] was over 100 µM and the TGI [17] was 66 µM.
Work on `CCCCNC(=O)c1cc(I)ccc1NC(=O)c1cccs1` yielded a GI50 [3] of over 100 µM, a TGI [3] of over 100 µM and a GI50 [4] of 83.8 µM. It also gave a TGI [4] of over 100 µM, a GI50 [8] of over 100 µM and a TGI [8] of over 100 µM. It also gave a GI50 [9] of over 100 µM, a TGI [9] of over 100 µM and a GI50 [10] of over 100 µM. For the same compound, the TGI [10] was over 100 µM, the GI50 [11] was over 100 µM and the TGI [11] was over 100 µM. The GI50 [12] was over 100 µM, the TGI [12] was over 100 µM and the GI50 [13] was over 100 µM. For the same compound, the TGI [13] was over 100 µM, the GI50 [16] was 96 µM and the TGI [16] was over 100 µM.
`CCSc1nc(-c2cccs2)nc2ccc(I)cc12` gave a GI50 [3] of over 100 µM, a TGI [3] of over 100 µM and a TGI [4] of over 100 µM. The GI50 [8] was 71.4 µM, the TGI [8] was over 100 µM and the GI50 [9] was over 100 µM. It also gave a TGI [9] of over 100 µM, a GI50 [10] of 85.2 µM and a TGI [10] of over 100 µM. The GI50 [11] was over 100 µM, the TGI [11] was over 100 µM and the GI50 [12] was over 100 µM. For the same compound, the TGI [12] was over 100 µM, the GI50 [13] was 94.6 µM and the TGI [13] was over 100 µM. It also gave a GI50 [16] of 84.2 µM and a TGI [16] of over 100 µM.
In the case of `NS(=O)(=O)c1ccc(-n2c(-c3cccs3)nc3ccc(I)cc3c2=O)cc1`, the GI50 [1] is reported as 37 µM, the LC50 (concentration killing 50% of cells) [1] is reported as over 100 µM and the TGI [1] is reported as over 100 µM. For the same compound, the GI50 [2] was 23 µM, the TGI [2] was 65 µM and the CC50 [2] was over 100 µM. The GI50 [3] was 24.7 µM, the TGI [3] was 64.1 µM and the CC50 [3, 19] was 94.1 µM. For the same compound, the GI50 [4] was 35.3 µM, the TGI [4] was 87.7 µM and the GI50 [18] was 22 µM. The LC50 [18] was over 100 µM, the TGI [18] was 48 µM and the GI50 [5] was 25 µM. It also gave a TGI [5] of 62 µM, a CC50 [5] of over 100 µM and a GI50 [6] of 41 µM. It also gave a TGI [6] of over 100 µM, a CC50 [6] of over 100 µM and a GI50 [8] of 23.3 µM. The TGI [8] was 62.5 µM, the GI50 [9] was 30.3 µM and the TGI [9] was 73.8 µM. The GI50 [10] was 23.5 µM, the TGI [10] was 65.1 µM and the GI50 [11] was 17.6 µM. It also gave a TGI [11] of 43 µM, a GI50 [12] of 22.7 µM and a TGI [12] of 58.9 µM. The GI50 [13] was 24.8 µM, the LC50 [13] was 87.1 µM and the TGI [13] was 59.3 µM. The GI50 [14] was 20 µM, the TGI [14] was 64 µM and the CC50 [14] was over 100 µM. It also gave a GI50 [15] of 19 µM, an LC50 [15] of 99 µM and a TGI [15] of 44 µM. It also gave a GI50 [16] of 24 µM, a TGI [16] of 61.3 µM and a GI50 [17] of 0.05 µM. For the same compound, the LC50 [17] was over 100 µM and the TGI [17] was 19 µM.
`NNC(=O)COc1nc(-c2cccs2)nc2ccc(I)cc12` showed a GI50 [1] of 37 µM, an LC50 (concentration killing 50% of cells) [1] of over 100 µM and a TGI [1] of over 100 µM. It also gave a GI50 [2] of 16 µM, a TGI [2] of 89 µM and a CC50 [2] of over 100 µM. It also gave a GI50 [3] of 23.1 µM, a TGI [3] of 71.1 µM and a GI50 [4] of 25.4 µM. For the same compound, the TGI [4] was 80.5 µM, the GI50 [18] was 25 µM and the LC50 [18] was over 100 µM. The TGI [18] was 71 µM, the GI50 [5] was 16 µM and the TGI [5] was 39 µM. It also gave a CC50 [5] of 97 µM, a GI50 [6] of 20 µM and a TGI [6] of 88 µM. For the same compound, the CC50 [6] was over 100 µM, the GI50 [8] was 18.7 µM and the TGI [8] was 64.7 µM. For the same compound, the GI50 [9] was 20.7 µM, the TGI [9] was 62.1 µM and the GI50 [10] was 22.3 µM. It also gave a TGI [10] of 72.5 µM, a GI50 [11] of 19.4 µM and a TGI [11] of 51.1 µM. For the same compound, the GI50 [12] was 23.5 µM, the TGI [12] was 75.3 µM and the GI50 [13] was 24.3 µM. For the same compound, the TGI [13] was 66.9 µM, the GI50 [14] was 38 µM and the TGI [14] was over 100 µM. For the same compound, the CC50 [14] was over 100 µM, the GI50 [15] was 2 µM and the LC50 [15] was over 100 µM. The TGI [15] was 22 µM, the GI50 [16] was 19.4 µM and the TGI [16] was 59.6 µM. The GI50 [17] was under 0.01 µM, the LC50 [17] was over 100 µM and the TGI [17] was over 100 µM.
Work on `O=c1[nH]cc(F)c(=O)[nH]1` [FLUOROURACIL] yielded a TGI [3] of over 100 µM, a GI50 [4] of 15.1 µM and a TGI [4] of over 100 µM. The TGI [8] was over 100 µM, the GI50 [9] was 72.1 µM and the TGI [9] was over 100 µM. The TGI [10] was over 100 µM, the TGI [11] was over 100 µM and the TGI [12] was over 100 µM. It also gave a GI50 [13] of 8.37 µM, a TGI [13] of over 100 µM and a GI50 [16] of over 100 µM. For the same compound, the TGI [16] was over 100 µM.
